Data on ten compounds can be found in ChEMBL document CHEMBL1148692, “Synthesis, antiviral and antitumor activity of 2-substituted-5-amidino-benzimidazoles” (Bioorg Med Chem, 2007).

The subject of one assay is Coxsackievirus B5. Put plainly: Antiviral activity against Coxsackievirus B5 in GMK cells by MTT assay. The class given is functional, organism-based. As to conditions: Enterovirus B. Put shortly: (§1)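 GMK monolayers were seeded at 10⁵ cells/mL and grown in DMEM with 10% FBS. Compound dilutions from 10⁻⁴ to 10⁻¹⁰ M were added to one-day-old confluent cells, immediately followed by virus at 10 CCID50 in DMEM with 2% serum. Cell lysis was followed microscopically at 24 h and quantified by MTT, as % CPE inhibition versus infected wells without compound. EC50 is the mean of at least two independent MTT experiments.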
In general terms: Tetrazolium dyes change colour on reduction, which living cells bring about.

For another assay, the system named is MCF7. As to the kind of experiment: Growth inhibition of human MCF7 cells by MTT assay. It is filed as functional, cell-based. In short, it runs like this: (§2)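 Cells were kept as monolayers in DMEM with 10% FBS, 2 mM glutamine and antibiotics at 37 °C under 5% CO₂, and seeded at 1–3 × 10⁴ cells/mL. They were exposed for 72 h to five 10-fold dilutions (10⁻⁸–10⁻⁴ M), with DMSO solvent controls. Growth was read by MTT at 570 nm and expressed as percentage growth relative to time-zero and untreated controls. IC50 was obtained by linear regression from quadruplicates in three experiments.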

The next assay relates to SW-620. Put plainly: Growth inhibition of human SW620 cells by MTT assay. It is filed as functional, cell-based. In short, it runs like this:
as §2

Another assay relates to Human adenovirus 5. As to the kind of experiment: Antiviral activity against Adenovirus 5 in HeLa cells by MTT assay. As to conditions: in the assay text read “by optical evaluation of CPE” for “by MTT assay”; for EC50: Human mastadenovirus C. The class given is functional, organism-based. Put shortly: (§3)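 HeLa monolayers were seeded at 10⁵ cells/mL and grown in DMEM with 10% FBS. Compounds were serially diluted from 10⁻⁴ to 10⁻¹⁰ M and added to one-day-old confluent monolayers, which were then immediately infected at 10 CCID50 in DMEM with 2% serum. Cytopathic effect was scored by optical microscopy at 48 h and compared with untreated infected wells. EC50 is the mean of at least three independent evaluations.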

The nature of assay [1]: Growth inhibition of human WI38 cells by MTT assay. The class given is cell-based. As to conditions: WI-38. In short, it runs like this: as §2
The next assay deals with Human alphaherpesvirus 1. As to the kind of experiment: Antiviral activity against Herpesvirus 1 in HeLa cells by MTT assay. It is filed as functional, organism-based. The settings on record: in the assay text read “by optical evaluation of CPE” for “by MTT assay”; for EC50: Human alphaherpesvirus 1, HeLa. In short, it runs like this: as §3
For a further assay, the system named is HeLa. Put plainly: Growth inhibition of human HeLa cells by MTT assay. The class given is functional, cell-based. Put shortly: as §2
The subject of the next assay is Human echovirus 7. As to the kind of experiment: Antiviral activity against Echovirus 7 in GMK cells by MTT assay. It is filed as functional, cell-based, Echovirus E7. As to conditions: Enterovirus B. Put shortly:
as §1

The next assay deals with MIA PaCa-2. Put plainly: Growth inhibition of human MiaPaCa2 cells by MTT assay. The class given is functional, cell-based. Put shortly: as §2
Another assay deals with NCI-H460. Put plainly: Growth inhibition of human H460 cells by MTT assay. It is filed as functional, cell-based. In short, it runs like this: as §2

SMILES strings stand for the structures. Calls of active or inactive are those of the source. The calls are words filed in the database; no cut-off is given here.

For orientation: EC50 means the concentration at which the effect is half-maximal. Higher therefore signals weaker potency. Usually IC50 stands for the concentration that gives 50% inhibition. A low value points to higher potency. For `Cn1cccc1-c1nc2cc(C3=NCCN3)ccc2[nH]1`, the EC50 in the assay with Coxsackievirus B5 was more than 100 µM; in the assay with Human adenovirus 5, more than 100 µM; with Human alphaherpesvirus 1 it was 28.5 µM; in the assay with Human echovirus 7, more than 100 µM. Besides, the IC50 in the assay with MCF7 came to 5 µM; in the assay on SW-620, 15 µM; in [1], 15.6 µM; in the assay with HeLa, 20 µM; in the assay with MIA PaCa-2 it was 11.5 µM; in the assay on NCI-H460, 38 µM.
For `c1ccc(-c2nc3cc(C4=NCCN4)ccc3[nH]2)nc1`, the concentration giving a half-maximal response (EC50) in the assay on Coxsackievirus B5 is 4.3 µM; with Human adenovirus 5, more than 100 µM; with Human alphaherpesvirus 1, 56.7 µM; with Human echovirus 7, 0.63 µM. Also, the IC50 in the assay with MCF7 stood at 12 µM; in the assay on SW-620, 19 µM; in [1], 12 µM; with HeLa, 16 µM; in the assay with MIA PaCa-2 it was 16 µM; with NCI-H460, 22.5 µM.
In the case of `N=C(N)c1ccc2[nH]c(-c3ccccn3)nc2c1`, the 50% effective concentration (EC50) in the assay on Coxsackievirus B5 is 1.7 µM; in the assay with Human adenovirus 5, more than 100 µM; with Human alphaherpesvirus 1, more than 100 µM; in the assay on Human echovirus 7 it was 3.2 µM. The IC50 is not below 100 µM in the assay on MCF7; more than 100 µM in the assay with SW-620; 59.4 µM in assay [1]; 82 µM in the assay with HeLa; more than 100 µM in the assay on MIA PaCa-2; more than 100 µM with NCI-H460.
Consider `N=C(N)c1ccc2[nH]c(-c3cnc[nH]3)nc2c1`, for which the EC50 in the assay on Coxsackievirus B5 and in the assay with Human echovirus 7 was more than 100 µM throughout. Further, the IC50 in the assay on MCF7 is 7.2 µM; in the assay on SW-620, more than 100 µM; in assay [1], more than 100 µM; with HeLa it was more than 100 µM; in the assay on MIA PaCa-2, 34 µM; with NCI-H460, more than 100 µM. In addition, the result with Human adenovirus 5 and in the assay on Human alphaherpesvirus 1 was inactive.
Turning to `c1ncc(-c2nc3cc(C4=NCCN4)ccc3[nH]2)[nH]1`, the 50% effective concentration (EC50) with Coxsackievirus B5, in the assay on Human alphaherpesvirus 1 and in the assay on Human echovirus 7 was more than 100 µM in each case. In addition, the IC50 in the assay with MCF7 is not below 100 µM; with SW-620 it was more than 100 µM; in assay [1], more than 100 µM; with HeLa, more than 100 µM; in the assay with MIA PaCa-2, more than 100 µM; with NCI-H460 it was more than 100 µM. Also, the result in the assay with Human adenovirus 5 was inactive.
In the case of `CC(C)NC(=N)c1ccc2[nH]c(-c3cccn3C)nc2c1`, the concentration giving a half-maximal response (EC50) with Coxsackievirus B5 was more than 100 µM; in the assay on Human echovirus 7, 23.2 µM. For the same compound, the IC50 with MCF7 was 20 µM; in the assay on SW-620, more than 100 µM; in assay [1], more than 100 µM; in the assay with HeLa it was more than 100 µM; in the assay on MIA PaCa-2, more than 100 µM; in the assay with NCI-H460, more than 100 µM. The result with Human adenovirus 5 and with Human alphaherpesvirus 1 was inactive.
With `CC(C)NC(=N)c1ccc2[nH]c(-c3cnc[nH]3)nc2c1`, the half-maximal effective concentration (EC50) in the assay with Coxsackievirus B5, in the assay on Human alphaherpesvirus 1 and in the assay with Human echovirus 7 was more than 100 µM throughout. The half-inhibitory concentration (IC50) was 26 µM in the assay with MCF7; more than 100 µM with SW-620; more than 100 µM in assay [1]; more than 100 µM with HeLa; more than 100 µM in the assay on MIA PaCa-2; more than 100 µM in the assay with NCI-H460. Further, the result with Human adenovirus 5 was inactive.
Regarding `Cn1cccc1-c1nc2cc(C(=N)N)ccc2[nH]1`, the EC50 in the assay with Coxsackievirus B5 was 3.5 µM; with Human adenovirus 5 it was 5.9 µM; in the assay on Human alphaherpesvirus 1, 30 µM; in the assay with Human echovirus 7 it was 5 µM. Further, the half-maximal inhibitory concentration (IC50) with MCF7 was 12 µM; with SW-620 it was 84 µM; in assay [1], more than 100 µM; in the assay with HeLa, 70 µM; in the assay on MIA PaCa-2, more than 100 µM; in the assay on NCI-H460, more than 100 µM.
Take `CC(C)NC(=N)c1ccc2[nH]c(-c3ccccn3)nc2c1`: the EC50 with Coxsackievirus B5 was 2.7 µM; with Human adenovirus 5 it was 15.2 µM; with Human alphaherpesvirus 1, more than 100 µM; in the assay on Human echovirus 7, 0.33 µM. In addition, the 50% inhibitory concentration (IC50) in the assay on MCF7 was 50 µM; with SW-620, more than 100 µM; in assay [1], 20.4 µM; in the assay with HeLa, more than 100 µM; in the assay on MIA PaCa-2, 79 µM; in the assay on NCI-H460, more than 100 µM.
With `COc1cc([C@@H]2c3cc4c(cc3[C@@H](O[C@@H]3O[C@@H]5CO[C@@H](C)O[C@H]5[C@H](O)[C@H]3O)[C@H]3COC(=O)[C@H]23)OCO4)cc(OC)c1O` [ETOPOSIDE], the values for the IC50 in the assay with HeLa and with NCI-H460 were 2.9 µM and 0.2 µM, respectively.
